Key:
[1] = test system: Mycobacterium tuberculosis; assay: Binding affinity to Mycobacterium tuberculosis DXR by isothermal titration […] assay in presence of 2 mM NADPH and 150 mM NaCl at 279 K and pH 7.6
Plasmodium falciparum = assay: Binding affinity to His6-tagged Plasmodium falciparum DXR expressed in Escherichia coli M15 by isothermal titration […] assay in presence of 2 mM NADPH and 150 mM NaCl at 279 K and pH 7.6
How it was run: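 PfDXR gene cloned into pQE30, expressed in E. coli M15, and purified as His6-tagged protein. ITC run at 279 K, pH 7.6, with 2 mM Mn2+ and 2 mM NADPH. Ka and ΔH come from curve fitting, with Kd as the inverse of Ka.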

Escherichia coli [2] = assay: Binding affinity to Escherichia coli DXR by isothermal titration […] assay in presence of 2 mM NADPH and 150 mM NaCl at 279 K and pH 7.6 and Mg2+
How it was run: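 Isothermal titration calorimetry of inhibitor titrated into E. coli DXR at 279 K, pH 7.6, with 2 mM NADPH, 150 mM NaCl and Mg2+. Ka and ΔH come from fitted titration curves, with ΔG and ΔS derived from them. Kd is taken as the inverse of Ka.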

Escherichia coli [3] = assay: Binding affinity to Escherichia coli DXR by isothermal titration […] assay in presence of 2 mM NADPH and 150 mM NaCl at 279 K and pH 8.5 and Mg2+
How it was run: (§1)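 Heat of inhibitor binding to E. coli DXR (EcDXR) was measured by isothermal titration calorimetry and fitted to binding curves. The fit gave the association constant Ka (M–1) and ΔH, with ΔG and ΔS also reported. Kd was taken as the inverse of Ka. The divalent metal ion (Mg2+ or Mn2+) was included in the titration.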

Escherichia coli [4] = assay: Binding affinity to Escherichia coli DXR by isothermal titration […] assay in presence of 2 mM NADPH and 150 mM NaCl at 279 K and pH 7.6 and Mn2+; how it was run: as §1
[5] = Inhibition of His6-tagged Plasmodium falciparum DXR expressed in Escherichia coli M15 using DXP as substrate preincubated for 5 mins
[6] = Inhibition of Mycobacterium tuberculosis DXR using DXP as substrate preincubated for 5 mins
[7] = Inhibition of Escherichia coli DXR using DXP as substrate preincubated for 5 mins
Escherichia coli [8] = assay: Binding affinity to Escherichia coli DXR by isothermal titration […] assay in presence of 2 mM NADPH and 150 mM NaCl at 279 K and pH 8.5
How it was run: (§2)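 Isothermal titration calorimetry of inhibitor binding to E. coli DXR, run at 279 K with 2 mM NADPH and 150 mM NaCl. Titrations were done with Mg2+ or Mn2+ present, or with no divalent metal ion. Fitted curves gave ΔH and Ka, with ΔG and ΔS derived from them. Kd was taken as the inverse of Ka.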

Escherichia coli [9] = assay: Binding affinity to Escherichia coli DXR by isothermal titration […] assay in presence of 2 mM NADPH and 150 mM NaCl at 279 K and pH 7.6; how it was run: as §2

Structure (SMILES)	Ka [1]	Ka (Plasmodium falciparum)	Ka (Escherichia coli [2])	Ka (Escherichia coli [3])	Ka (Escherichia coli [4])	Ki [5]	Ki [6]	Ki [7]	Ka (Escherichia coli [8])	Ka (Escherichia coli [9])
O=CN(O)CCCP(=O)(O)O [FOSMIDOMYCIN]	3.45 ×10⁶ /M	1.28 ×10⁷ /M	6.67 ×10⁶ /M	5.6 ×10⁶ /M	7.35 ×10⁶ /M	–	–	–	–	–
CC(=O)N(O)CCCP(=O)(O)O [FR-900098]	1.79 ×10⁶ /M	1.28 ×10⁷ /M	7.14 ×10⁶ /M	–	–	11 nM	130 nM	19 nM	–	–
O=CN(O)CCC(c1ccc(Cl)c(Cl)c1)P(=O)(O)O (centres undefined)	2.08 ×10⁶ /M	3.13 ×10⁶ /M	3.03 ×10⁶ /M	–	–	15 nM	1200 nM	58 nM	–	–
O=P(O)(O)Cc1ccc(-c2ccccc2)cn1	4.44 ×10⁵ /M	4.67 ×10⁵ /M	4.83 ×10⁵ /M	–	–	1100 nM	3200 nM	420 nM	–	–
O=P(O)(O)Cc1ccccn1 [PYRIDIN-2-YLMETHYLPHOSPHONIC ACID]	6.29 ×10⁵ /M	8.77 ×10⁵ /M	4.93 ×10⁵ /M	–	–	3300 nM	1600 nM	2300 nM	4.89 ×10⁵ /M	4.31 ×10⁵ /M
O=c1ccc(-c2ccccc2)cn1O [1-HYDROXY-5-PHENYLPYRIDIN-2(1H)-ONE]	3.42 ×10⁵ /M	2.69 ×10⁵ /M	1.72 ×10⁵ /M	–	–	14600 nM	21800 nM	700 nM	2.55 ×10⁵ /M	2.87 ×10⁵ /M
